Results published in ChEMBL document CHEMBL2424622, “Development of amino-pyrimidine inhibitors of c-Jun N-terminal kinase (JNK): kinase profiling guided optimization of a 1,2,3-benzotriazole lead” (Bioorg Med Chem Lett, 2013).

What was measured:
[1] = molecular target: Mitogen-activated protein kinase kinase kinase 9 (Homo sapiens) (UniProt P80192); experiment: Competitive binding affinity to MLK1 (unknown origin) at 10 uM in presence of ATP relative to control
[2] = molecular target: Vascular endothelial growth factor receptor 1 (Homo sapiens) (UniProt P17948); experiment: Competitive binding affinity to FLT1 (unknown origin) at 10 uM in presence of ATP relative to control
[3] = molecular target: T1, Tyrosine-protein kinase ZAP-70 (Homo sapiens) (UniProt P43403); experiment: Competitive binding affinity to ZAP70 (unknown origin) at 10 uM in presence of ATP relative to control
T1 sequence (whole entry): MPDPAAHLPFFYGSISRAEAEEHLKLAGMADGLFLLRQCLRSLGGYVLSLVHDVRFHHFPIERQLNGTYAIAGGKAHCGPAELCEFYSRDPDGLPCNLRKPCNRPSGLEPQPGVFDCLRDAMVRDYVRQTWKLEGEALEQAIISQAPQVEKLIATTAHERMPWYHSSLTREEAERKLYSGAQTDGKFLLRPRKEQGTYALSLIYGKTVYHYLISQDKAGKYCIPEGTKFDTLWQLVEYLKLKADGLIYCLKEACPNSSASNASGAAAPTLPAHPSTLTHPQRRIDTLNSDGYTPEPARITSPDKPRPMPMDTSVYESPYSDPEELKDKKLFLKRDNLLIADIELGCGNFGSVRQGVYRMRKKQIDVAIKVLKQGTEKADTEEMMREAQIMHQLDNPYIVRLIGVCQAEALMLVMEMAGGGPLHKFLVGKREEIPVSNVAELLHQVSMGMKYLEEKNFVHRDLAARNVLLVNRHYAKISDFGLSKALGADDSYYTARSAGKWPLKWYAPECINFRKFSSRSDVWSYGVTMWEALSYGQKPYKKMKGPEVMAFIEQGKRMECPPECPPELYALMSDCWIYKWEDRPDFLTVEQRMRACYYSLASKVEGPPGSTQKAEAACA

[4] = molecular target: Protein kinase C delta type (Homo sapiens) (UniProt Q05655); experiment: Competitive binding affinity to PRKCD (unknown origin) at 10 uM in presence of ATP relative to control
Chain of Protein kinase C delta type (Homo sapiens) (Q05655 whole entry, looked up): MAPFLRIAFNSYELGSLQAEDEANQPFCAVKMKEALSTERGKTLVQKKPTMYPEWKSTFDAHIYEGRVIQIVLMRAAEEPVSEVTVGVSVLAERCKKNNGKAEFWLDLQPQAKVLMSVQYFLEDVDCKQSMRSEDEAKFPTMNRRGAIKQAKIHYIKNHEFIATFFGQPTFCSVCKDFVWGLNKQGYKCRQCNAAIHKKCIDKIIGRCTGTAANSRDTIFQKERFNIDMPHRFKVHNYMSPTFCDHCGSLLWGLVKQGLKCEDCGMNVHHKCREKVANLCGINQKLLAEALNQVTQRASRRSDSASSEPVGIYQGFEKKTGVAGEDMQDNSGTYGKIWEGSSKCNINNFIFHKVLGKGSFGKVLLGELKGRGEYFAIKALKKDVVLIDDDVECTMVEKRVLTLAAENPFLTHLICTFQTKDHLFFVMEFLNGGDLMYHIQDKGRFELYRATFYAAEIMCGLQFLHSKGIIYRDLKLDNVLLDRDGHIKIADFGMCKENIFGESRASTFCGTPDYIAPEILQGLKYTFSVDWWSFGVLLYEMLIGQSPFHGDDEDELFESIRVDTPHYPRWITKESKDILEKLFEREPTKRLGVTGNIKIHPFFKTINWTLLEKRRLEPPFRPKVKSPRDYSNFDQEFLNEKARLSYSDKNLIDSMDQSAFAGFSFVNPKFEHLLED

[5] = molecular target: T2, Dual specificity mitogen-activated protein kinase kinase 4 (Homo sapiens) (UniProt P45985); experiment: Competitive binding affinity to MEK4 (unknown origin) at 10 uM in presence of ATP relative to control
T2 sequence (whole entry): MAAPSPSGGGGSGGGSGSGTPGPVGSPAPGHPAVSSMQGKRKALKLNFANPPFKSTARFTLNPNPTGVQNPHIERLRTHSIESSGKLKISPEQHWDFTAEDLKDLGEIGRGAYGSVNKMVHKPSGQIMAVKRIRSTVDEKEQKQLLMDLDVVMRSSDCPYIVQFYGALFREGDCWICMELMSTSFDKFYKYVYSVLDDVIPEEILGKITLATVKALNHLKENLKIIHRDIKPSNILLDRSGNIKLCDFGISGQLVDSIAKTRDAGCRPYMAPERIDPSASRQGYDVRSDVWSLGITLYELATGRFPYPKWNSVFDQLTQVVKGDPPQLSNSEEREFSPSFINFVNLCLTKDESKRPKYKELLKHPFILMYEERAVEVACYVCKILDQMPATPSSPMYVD

[6] = molecular target: Serine/threonine-protein kinase N1 (Homo sapiens) (UniProt Q16512); experiment: Competitive binding affinity to PKN1 (unknown origin) at 10 uM in presence of ATP relative to control
[7] = molecular target: BDNF/NT-3 growth factors receptor (Homo sapiens) (UniProt Q16620); experiment: Competitive binding affinity to TRKB (unknown origin) at 10 uM in presence of ATP relative to control
Chain of BDNF/NT-3 growth factors receptor (Homo sapiens) (Q16620 32-822 limits assumed): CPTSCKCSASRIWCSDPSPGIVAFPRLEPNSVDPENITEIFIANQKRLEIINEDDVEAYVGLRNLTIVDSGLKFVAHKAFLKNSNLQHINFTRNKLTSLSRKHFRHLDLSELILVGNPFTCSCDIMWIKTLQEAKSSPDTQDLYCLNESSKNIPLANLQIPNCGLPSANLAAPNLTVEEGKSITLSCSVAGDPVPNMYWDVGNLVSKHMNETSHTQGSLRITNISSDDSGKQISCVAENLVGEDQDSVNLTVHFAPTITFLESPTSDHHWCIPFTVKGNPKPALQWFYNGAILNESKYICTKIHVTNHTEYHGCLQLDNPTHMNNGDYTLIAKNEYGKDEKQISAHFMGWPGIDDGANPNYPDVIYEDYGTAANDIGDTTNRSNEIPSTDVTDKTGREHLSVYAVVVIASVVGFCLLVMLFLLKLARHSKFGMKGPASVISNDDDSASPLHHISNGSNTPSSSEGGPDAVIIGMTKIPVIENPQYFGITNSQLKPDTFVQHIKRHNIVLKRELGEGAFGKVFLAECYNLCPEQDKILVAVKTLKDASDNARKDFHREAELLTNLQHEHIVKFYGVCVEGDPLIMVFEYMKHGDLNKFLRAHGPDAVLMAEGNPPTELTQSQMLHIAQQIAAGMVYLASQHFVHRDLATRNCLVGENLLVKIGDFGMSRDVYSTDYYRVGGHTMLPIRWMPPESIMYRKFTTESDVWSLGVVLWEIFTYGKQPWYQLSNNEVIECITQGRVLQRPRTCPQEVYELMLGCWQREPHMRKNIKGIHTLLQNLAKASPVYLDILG

[8] = molecular target: T3, Interleukin-1 receptor-associated kinase 3 (Homo sapiens) (UniProt Q9Y616); experiment: Competitive binding affinity to IRAK3 (unknown origin) at 10 uM in presence of ATP relative to control
T3 sequence (whole entry): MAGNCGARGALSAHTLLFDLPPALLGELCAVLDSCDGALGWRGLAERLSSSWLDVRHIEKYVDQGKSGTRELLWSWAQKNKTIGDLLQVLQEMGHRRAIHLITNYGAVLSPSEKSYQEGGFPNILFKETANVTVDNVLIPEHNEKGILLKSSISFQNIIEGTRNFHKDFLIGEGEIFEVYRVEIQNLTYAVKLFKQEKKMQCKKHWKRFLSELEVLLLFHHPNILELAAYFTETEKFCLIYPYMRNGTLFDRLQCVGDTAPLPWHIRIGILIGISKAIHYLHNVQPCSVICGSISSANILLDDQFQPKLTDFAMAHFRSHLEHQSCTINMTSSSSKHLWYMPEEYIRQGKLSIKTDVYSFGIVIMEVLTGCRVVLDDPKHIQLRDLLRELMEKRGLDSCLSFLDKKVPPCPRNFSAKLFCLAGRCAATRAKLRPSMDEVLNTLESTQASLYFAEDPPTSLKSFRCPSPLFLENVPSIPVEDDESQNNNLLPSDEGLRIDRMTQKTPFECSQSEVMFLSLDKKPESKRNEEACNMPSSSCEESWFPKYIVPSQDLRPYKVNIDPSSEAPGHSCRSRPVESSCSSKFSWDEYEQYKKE

[9] = molecular target: Serine/threonine-protein kinase MRCK alpha (Homo sapiens) (UniProt Q5VT25); experiment: Competitive binding affinity to MRCKA (unknown origin) at 10 uM in presence of ATP relative to control
Chain of Serine/threonine-protein kinase MRCK alpha (Homo sapiens) (Q5VT25 whole entry): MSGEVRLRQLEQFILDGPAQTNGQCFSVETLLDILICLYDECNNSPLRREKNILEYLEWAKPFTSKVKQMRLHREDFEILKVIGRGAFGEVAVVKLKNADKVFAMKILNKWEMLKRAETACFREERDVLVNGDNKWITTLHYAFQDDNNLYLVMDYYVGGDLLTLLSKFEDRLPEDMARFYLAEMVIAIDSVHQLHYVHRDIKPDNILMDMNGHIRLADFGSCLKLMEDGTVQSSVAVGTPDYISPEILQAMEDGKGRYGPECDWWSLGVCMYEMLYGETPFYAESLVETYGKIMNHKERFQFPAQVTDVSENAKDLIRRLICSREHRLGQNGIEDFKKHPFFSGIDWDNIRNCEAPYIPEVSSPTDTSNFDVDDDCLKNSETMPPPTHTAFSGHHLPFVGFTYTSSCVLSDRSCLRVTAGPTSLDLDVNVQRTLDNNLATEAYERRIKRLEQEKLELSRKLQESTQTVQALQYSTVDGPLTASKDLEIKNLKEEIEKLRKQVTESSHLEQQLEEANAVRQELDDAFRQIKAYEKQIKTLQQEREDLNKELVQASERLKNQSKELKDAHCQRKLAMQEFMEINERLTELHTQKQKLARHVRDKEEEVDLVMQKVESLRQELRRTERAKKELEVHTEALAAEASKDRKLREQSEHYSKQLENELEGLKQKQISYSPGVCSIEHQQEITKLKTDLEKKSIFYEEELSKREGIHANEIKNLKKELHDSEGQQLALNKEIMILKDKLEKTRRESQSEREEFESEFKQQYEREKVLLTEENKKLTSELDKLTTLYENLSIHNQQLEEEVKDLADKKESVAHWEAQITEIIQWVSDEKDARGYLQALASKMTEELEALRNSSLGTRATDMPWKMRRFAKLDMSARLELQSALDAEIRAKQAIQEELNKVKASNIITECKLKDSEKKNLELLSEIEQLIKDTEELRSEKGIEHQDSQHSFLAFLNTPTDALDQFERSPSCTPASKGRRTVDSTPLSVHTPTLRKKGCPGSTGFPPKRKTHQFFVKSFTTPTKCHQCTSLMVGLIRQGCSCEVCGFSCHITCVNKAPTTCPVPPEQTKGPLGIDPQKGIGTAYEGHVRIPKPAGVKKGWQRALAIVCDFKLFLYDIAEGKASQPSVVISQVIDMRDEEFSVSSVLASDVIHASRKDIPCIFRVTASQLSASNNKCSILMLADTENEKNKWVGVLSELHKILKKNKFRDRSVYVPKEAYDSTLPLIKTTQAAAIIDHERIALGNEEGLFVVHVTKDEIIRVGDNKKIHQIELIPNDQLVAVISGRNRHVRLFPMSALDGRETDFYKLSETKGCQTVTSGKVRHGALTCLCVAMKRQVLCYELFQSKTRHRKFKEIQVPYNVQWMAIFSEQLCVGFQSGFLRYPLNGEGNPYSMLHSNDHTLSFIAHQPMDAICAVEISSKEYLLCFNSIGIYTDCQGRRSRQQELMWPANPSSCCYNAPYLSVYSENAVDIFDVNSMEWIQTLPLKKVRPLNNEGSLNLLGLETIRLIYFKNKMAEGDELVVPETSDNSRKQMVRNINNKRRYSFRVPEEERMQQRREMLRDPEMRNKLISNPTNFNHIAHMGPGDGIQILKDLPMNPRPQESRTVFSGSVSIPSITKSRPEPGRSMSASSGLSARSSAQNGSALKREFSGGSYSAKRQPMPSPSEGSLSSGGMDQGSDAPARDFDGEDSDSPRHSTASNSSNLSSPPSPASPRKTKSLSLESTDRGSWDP
In short: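 In vitro ATP-site competition binding assay across a diverse panel of 128 kinases, with compound tested at a single concentration. Kinase selectivity scores (S15) were calculated from the panel profiles.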

[10] = molecular target: T4, NUAK family SNF1-like kinase 1 (Homo sapiens) (UniProt O60285); experiment: Competitive binding affinity to ARK5 (unknown origin) at 10 uM in presence of ATP relative to control
T4 sequence (whole entry): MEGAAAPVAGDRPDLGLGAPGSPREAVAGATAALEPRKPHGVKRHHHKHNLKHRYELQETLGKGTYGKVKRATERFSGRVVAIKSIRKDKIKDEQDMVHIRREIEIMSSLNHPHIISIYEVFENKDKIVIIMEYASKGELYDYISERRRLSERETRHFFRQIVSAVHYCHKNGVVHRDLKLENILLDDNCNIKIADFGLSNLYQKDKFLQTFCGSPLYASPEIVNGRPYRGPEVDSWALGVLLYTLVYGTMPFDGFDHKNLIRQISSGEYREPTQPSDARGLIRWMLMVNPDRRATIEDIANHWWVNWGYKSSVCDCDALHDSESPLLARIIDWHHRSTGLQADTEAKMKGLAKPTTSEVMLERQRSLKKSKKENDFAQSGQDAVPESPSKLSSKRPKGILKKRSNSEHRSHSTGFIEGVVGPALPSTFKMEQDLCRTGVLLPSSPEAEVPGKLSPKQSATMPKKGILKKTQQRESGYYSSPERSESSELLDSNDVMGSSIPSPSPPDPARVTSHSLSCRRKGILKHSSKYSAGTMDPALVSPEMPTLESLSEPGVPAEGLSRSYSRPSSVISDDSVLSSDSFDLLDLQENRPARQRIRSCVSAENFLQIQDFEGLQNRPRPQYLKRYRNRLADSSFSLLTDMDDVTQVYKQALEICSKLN

Chain of Mitogen-activated protein kinase kinase kinase 9 (Homo sapiens) (P80192 whole entry, looked up): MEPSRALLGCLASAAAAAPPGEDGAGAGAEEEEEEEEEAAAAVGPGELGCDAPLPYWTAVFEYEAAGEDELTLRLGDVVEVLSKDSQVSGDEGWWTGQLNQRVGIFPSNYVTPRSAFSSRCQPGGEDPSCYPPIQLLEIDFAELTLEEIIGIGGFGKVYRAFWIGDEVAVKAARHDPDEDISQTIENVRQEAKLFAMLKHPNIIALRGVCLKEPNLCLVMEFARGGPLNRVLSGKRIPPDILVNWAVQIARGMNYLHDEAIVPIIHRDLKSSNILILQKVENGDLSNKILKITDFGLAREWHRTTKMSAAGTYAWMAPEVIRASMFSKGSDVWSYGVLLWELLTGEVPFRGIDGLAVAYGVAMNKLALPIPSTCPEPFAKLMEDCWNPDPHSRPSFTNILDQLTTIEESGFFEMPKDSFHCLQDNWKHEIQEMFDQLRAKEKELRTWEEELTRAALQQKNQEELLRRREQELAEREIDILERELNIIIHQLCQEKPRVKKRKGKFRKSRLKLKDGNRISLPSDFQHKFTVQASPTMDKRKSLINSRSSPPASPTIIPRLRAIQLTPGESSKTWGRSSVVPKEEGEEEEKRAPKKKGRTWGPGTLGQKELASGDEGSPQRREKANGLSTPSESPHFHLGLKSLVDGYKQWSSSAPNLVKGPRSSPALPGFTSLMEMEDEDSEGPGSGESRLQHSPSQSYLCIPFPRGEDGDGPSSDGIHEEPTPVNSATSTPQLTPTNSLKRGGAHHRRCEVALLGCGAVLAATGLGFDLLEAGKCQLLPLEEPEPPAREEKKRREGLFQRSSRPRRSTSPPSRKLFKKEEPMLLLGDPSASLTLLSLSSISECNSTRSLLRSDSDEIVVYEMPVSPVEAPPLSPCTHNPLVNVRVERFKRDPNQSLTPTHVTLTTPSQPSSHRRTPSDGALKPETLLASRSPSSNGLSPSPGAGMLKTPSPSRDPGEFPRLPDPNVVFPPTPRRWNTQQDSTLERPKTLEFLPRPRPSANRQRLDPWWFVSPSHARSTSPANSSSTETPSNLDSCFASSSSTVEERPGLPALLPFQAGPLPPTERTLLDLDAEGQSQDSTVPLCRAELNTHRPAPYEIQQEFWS

Row | Compound | inhibition [1] | inhibition [2] | inhibition [3] | inhibition [4] | inhibition [5] | inhibition [6] | inhibition [7] | inhibition [8] | inhibition [9] | inhibition [10]
1 | O[C@H]1CC[C@H](Nc2nccc(-n3nnc4ccccc43)n2)CC1 | < 50% | 82% | < 50% | < 50% | 99% | < 50% | < 50% | 85% | < 50% | 72%
2 | CS(=O)(=O)CCCOc1cccc2c1ccn2-c1ccnc(N[C@H]2CC[C@H](C(=O)N3CCC(O)CC3)CC2)n1 | – | – | – | – | > 85% | – | – | – | – | –
3 | O[C@H]1CC[C@H](Nc2nccc(-n3ncc4ccccc43)n2)CC1 | < 50% | 71% | < 50% | < 50% | 99% | < 50% | < 50% | 88% | < 50% | 74%
4 | O[C@H]1CC[C@H](Nc2nccc(-c3n[nH]c4ccccc34)n2)CC1 | – | 95% | < 50% | – | – | – | 100% | – | < 50% | –
5 | O[C@H]1CC[C@H](Nc2nccc(-n3ccc4ccccc43)n2)CC1 | < 50% | < 50% | < 50% | < 50% | 97% | < 50% | < 50% | 87% | < 50% | < 50%
